The results in this text go back to ChEMBL document CHEMBL4177648, “Benzofuran-dihydropyridine hybrids: A new class of potential bone anabolic agents” (Bioorg Med Chem, 2017).

The subject of assay [1] is Calvarial osteoblast. The assay can be described thus: Anabolic activity in rat calvarial osteoblasts assessed as induction of alkaline phosphatase activity at 1 pM after 48 hrs in presence of beta-glycerophosphate and ascorbic acid by p-nitrophenyl phosphate substrate based assay (reference value: 1 to 1.21). The format is functional.
Assay [2] has as its system Calvarial osteoblast. The assay can be described thus: Anabolic activity in rat calvarial osteoblasts assessed as induction of alkaline phosphatase activity at 100 pM after 48 hrs in presence of beta-glycerophosphate and ascorbic acid by p-nitrophenyl phosphate substrate based assay (reference value: 1 to 1.21). The format is functional.
For assay [3], the system named is Calvarial osteoblast. Description: Anabolic activity in rat calvarial osteoblasts assessed as induction of alkaline phosphatase activity at 10 nM after 48 hrs in presence of beta-glycerophosphate and ascorbic acid by p-nitrophenyl phosphate substrate based assay (reference value: 1 to 1.21). The format is functional.
Assay [4] concerns Calvarial osteoblast. Description: Anabolic activity in rat calvarial osteoblasts assessed as induction of alkaline phosphatase activity at 1 uM after 48 hrs in presence of beta-glycerophosphate and ascorbic acid by p-nitrophenyl phosphate substrate based assay (reference value: 1 to 1.21). The format is functional.
Assay [5] has as its system Calvarial osteoblast. The assay can be described thus: Anabolic activity in rat calvarial osteoblasts assessed as induction of alkaline phosphatase activity at 100 uM after 48 hrs in presence of beta-glycerophosphate and ascorbic acid by p-nitrophenyl phosphate substrate based assay (reference value: 1 to 1.21). The assay is classed as functional.
Assay [6] relates to Calvarial osteoblast. The assay can be described thus: Induction of mineralization in rat calvarial osteoblasts at 10 nM after 21 days by Alizarin-red dye based assay. The format is functional, cell-based. The essentials: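 Rat pup calvarial osteoblasts were seeded at 1×10^4 cells/well in differentiation medium with compound. Medium was changed every other day for 21 days. Cells were fixed in 4% paraformaldehyde and stained with 40 mM Alizarin red (pH 4.5). Stain was extracted with 10% acetic acid, heated to 85 °C, and neutralised with NH4OH. Absorbance was read at 405 nm.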

The test system of assay [7] is Calvarial osteoblast. Description: Upregulation of ALP mRNA levels in rat calvarial osteoblasts at 1 uM after 48 hrs by qRT-PCR analysis relative to control. The format is functional. The essentials: (§1)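 Rat pup calvarial osteoblasts were treated for 48 h with compound. Total RNA was extracted with TRIzol and checked by A260 and A260/A280. qRT-PCR used 45 cycles (94 °C, 62 °C, 72 °C steps) and was normalised to GAPDH. Fold change is over untreated cells; n=5, mean ± SEM.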
Background: In qPCR the cycle at which signal appears reflects the starting amount.

Assay [8] has as its system Calvarial osteoblast. The assay can be described thus: Upregulation of Osx mRNA levels in rat calvarial osteoblasts at 1 uM after 48 hrs by qRT-PCR analysis relative to control. The assay is classed as functional. The essentials:
as §1

Assay [9] relates to Calvarial osteoblast. The assay can be described thus: Upregulation of Col1 mRNA levels in rat calvarial osteoblasts at 1 uM after 48 hrs by qRT-PCR analysis relative to control. The format is functional. The essentials:
as §1

In assay [10] the test system is Calvarial osteoblast. The assay can be described thus: Upregulation of Runx2 mRNA levels in rat calvarial osteoblasts at 1 uM after 48 hrs by qRT-PCR analysis relative to control. The assay is classed as functional. The essentials: as §1
Assay [11] deals with Calvarial osteoblast. Description: Upregulation of Bmp2 mRNA levels in rat calvarial osteoblasts at 1 uM after 48 hrs by qRT-PCR analysis relative to control. The format is functional. The essentials:
as §1

Assay [12] concerns Calvarial osteoblast. The assay can be described thus: Upregulation of ALP mRNA levels in rat calvarial osteoblasts at 10 nM after 48 hrs by qRT-PCR analysis relative to control. The format is functional. The method, boiled down:
as §1

Assay [13] deals with Calvarial osteoblast. Description: Upregulation of Osx mRNA levels in rat calvarial osteoblasts at 10 nM after 48 hrs by qRT-PCR analysis relative to control. The format is functional. The essentials:
as §1

For assay [14], the system named is Calvarial osteoblast. Description: Upregulation of Col1 mRNA levels in rat calvarial osteoblasts at 10 nM after 48 hrs by qRT-PCR analysis relative to control. The format is functional. The method, boiled down: as §1
The test system of assay [15] is Calvarial osteoblast. Description: Upregulation of Runx2 mRNA levels in rat calvarial osteoblasts at 10 nM after 48 hrs by qRT-PCR analysis relative to control. The assay is classed as functional. The method, boiled down:
as §1

In assay [16] the test system is Calvarial osteoblast. The assay can be described thus: Upregulation of Bmp2 mRNA levels in rat calvarial osteoblasts at 10 nM after 48 hrs by qRT-PCR analysis relative to control. The format is functional. The essentials:
as §1

For assay [17], the system named is Calvarial osteoblast. The assay can be described thus: Anabolic activity in rat calvarial osteoblasts assessed as induction of alkaline phosphatase activity after 48 hrs in presence of beta-glycerophosphate and ascorbic acid by p-nitrophenyl phosphate substrate based assay. The assay is classed as functional, cell-based.

SMILES strings stand for the structures. Active and inactive are the calls of the source. No cut-off for these calls is given here.

Take `CCOC(=O)C1=C(C)NC2=C(C(=O)CCC2)C1c1cc(C(C)CC)c2oc(C(=O)c3ccc(OC)cc3)cc2c1` (configuration not stated): the OD in the assay with Calvarial osteoblast [1] was 0.94; with Calvarial osteoblast [2] it was 0.99; in the assay with Calvarial osteoblast [3], 1.4; in the assay with Calvarial osteoblast [4], 1.37; in the assay with Calvarial osteoblast [5] it was 0.25. In the assay with Calvarial osteoblast [6], the result was Active. The “fold change (FC)” value in the assay on Calvarial osteoblast [7], with Calvarial osteoblast [8], in the assay with Calvarial osteoblast [9], in the assay with Calvarial osteoblast [10], in the assay on Calvarial osteoblast [11] and in the assay with Calvarial osteoblast [12] was 2 - 5.5 throughout. For the same compound, the “fold change (FC)” value with Calvarial osteoblast [13], in the assay on Calvarial osteoblast [14], in the assay with Calvarial osteoblast [15] and in the assay on Calvarial osteoblast [16] was 2 - 5.5 each time. Further, the EC50 (commonly the midpoint of the concentration-response curve) in the assay on Calvarial osteoblast [17] amounted to 10 nM.
